Screening data: PubChem, The Scripps Research Institute Molecular Screening Center
Most compounds without a hit are left out; they make up all but 4.5% or so of the library.
GPR7 antagonist – antagonists of human GPR7 (neuropeptides B/W receptor 1). P48145. GPR7-expressing cells, fluorescence antagonist assay. inhibition, % at 4.4 µM. 290,000 tested, 1.1% active. AID 1861; in the data active = inhibition above about 16%, passing the limit was not always enough;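 also: cells stimulated with the agonist NPW; 0% = agonist with vehicle and 100% = vehicle without agonist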
Target sequence (P48145 whole entry, looked up): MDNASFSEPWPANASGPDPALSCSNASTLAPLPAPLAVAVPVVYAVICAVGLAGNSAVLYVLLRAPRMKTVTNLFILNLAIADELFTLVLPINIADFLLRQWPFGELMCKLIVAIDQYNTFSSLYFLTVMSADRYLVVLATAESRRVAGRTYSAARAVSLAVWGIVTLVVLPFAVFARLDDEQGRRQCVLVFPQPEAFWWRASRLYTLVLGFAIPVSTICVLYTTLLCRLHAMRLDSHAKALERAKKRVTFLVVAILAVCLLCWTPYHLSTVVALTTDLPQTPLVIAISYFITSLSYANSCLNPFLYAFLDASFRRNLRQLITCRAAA
OX1R antag-1 – OX1R (human) antagonism; inhibition, % at 6.6 µM; 330,000 tested, 1.8% active; OX1R-expressing cells, FRET antagonist read-out; O43613; in the data active = inhibition mostly above about 38%, no sharp cut-off; inactive = mostly below about 40%;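 also: 0% = agonist challenge alone and 100% = reference antagonist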
TAAR1 ag – human TAAR1 agonism | CHO RD-HGA16 TAAR1, Fluo-8 calcium fluorescence; vehicle wells 0%, saturating PEA agonist 100% | activation, % at 3 µM | 360,000 tested, 0.99% active | AID 624467;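 active = activation above the mean activation of all test compounds in the run plus 3 SD, cut at about 38% in these data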
Target sequence (Q96RJ0 whole entry, looked up): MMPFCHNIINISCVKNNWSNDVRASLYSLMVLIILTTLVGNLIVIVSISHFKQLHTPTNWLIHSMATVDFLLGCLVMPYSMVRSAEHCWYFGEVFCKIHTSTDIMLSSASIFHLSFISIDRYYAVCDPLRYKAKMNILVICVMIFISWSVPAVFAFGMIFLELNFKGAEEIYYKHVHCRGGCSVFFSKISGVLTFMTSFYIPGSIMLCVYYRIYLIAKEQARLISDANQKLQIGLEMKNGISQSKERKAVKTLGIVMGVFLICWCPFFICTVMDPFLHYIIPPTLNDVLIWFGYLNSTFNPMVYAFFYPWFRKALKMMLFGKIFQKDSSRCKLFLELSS
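System: CHO RD-HGA16 cells carrying human TAAR1 plus Gα16; Incubation: 17-24 h seeding, 75 min 37 °C dye, 30 min RT; Measured by: Fluo-8 fluorescence, 5 s baseline then 140 s kinetic read; Control set: DMSO and PEA EC100; Replication: single well for each compound.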
CHO parental Ca – counter-screen: ATP calcium response change in parental CHO cells; AID 463079; parental CHO-K1, ATP-induced calcium, Fluo-8 fluorescence; 330,000 tested, 0.63% active; inhibition, % at 5.6 µM;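 active = inhibition above that plate's mean sample inhibition plus 3 SD, cut at about 26% in these data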;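 also: 0% = ATP-challenged DMSO wells and 100% = DMSO wells without ATP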
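material = parental CHO cells | also added = ATP as calcium-mobilizing challenge | dosing = single point at 5.6 µM | detection = intracellular calcium via Fluo-8 no-wash fluorescent dye | read-out = % inhibition | benchmarks = low control ATP plus DMSO, high control DMSO only | repeats = one well per compound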
OX1R antag-2 – human HCRTR1 antagonism; O43613; 330,000 tested, 0.43% active; inhibition, % at 5 µM; CHO/OX1R cells, Fluo-8 calcium fluorescence, orexin A; AID 434989;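 active = inhibition above its plate's threshold, mean inhibition of all tested compounds on the plate plus 3 SD, cut at about 37% in these data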;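 also: 0% = orexin A challenge wells and 100% = SB-334867-A antagonist wells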
TAAR1 antag – human TAAR1 antagonism. Q96RJ0. CHO RD-HGA16 TAAR1, Fluo-8 calcium fluorescence, antagonist. inhibition, % at 3 µM. 360,000 tested, 1.5% active. AID 624466;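 active = inhibition above a per-plate cutoff, the mean inhibition of test compounds on that plate plus 3 SD, cut at about 49% in these data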;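 also: 0% = DMSO plus EC80 beta-PEA response and 100% = DMSO alone without agonist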
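Assay system: RD-HGA16 CHO cells with stable hTAAR1 and Gα16 / Reagent: EC80 β-phenethylamine stimulus / Doses: 3 µM, single point / Timing: dye loading 75 min at 37 °C, then 30 min room temperature / Measured by: Fluo-8 intracellular calcium dye fluorescence, real-time kinetic reads / Controls: vehicle wells and EC80 agonist wells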
GPR7 antag cf – human GPR7 antagonism, confirmation assay | inhibition, % at 4.4 µM | shares compounds with GPR7 antagonist | 2,400 tested, 52% active | AID 1952 | GPR7-expressing cells, calcium fluorescence antagonist mode; in the data active = inhibition above about 24%;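 also: stimulated with the GPR7 agonist NPW; 0% = agonist plus vehicle and 100% = vehicle alone without agonist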
MCHR1 antagonist – counter-screen for GPR7 antagonists: antagonists of human MCHR1. shares compounds with GPR7 antagonist. MCHR1-expressing cells, fluorescence antagonist assay. inhibition, % at 4.4 µM. 2,400 tested, 62% active. AID 2148; in the data active = inhibition above about 22%;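 also: 0% = vehicle with agonist and 100% = vehicle without agonist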
Numbers without * were called inactive; x = no result given.

SMILES	GPR7 antagonist	OX1R antag-1	TAAR1 ag	CHO parental Ca	OX1R antag-2	TAAR1 antag	GPR7 antag cf	MCHR1 antagonist
Cc1ccc(NC(=O)CSc2ncnc3ccccc23)cc1S(=O)(=O)N1CCCCCC1	24*	38	5	34*	21	24	53*	71*
CCCCCCCCN1C(=O)[C@@H](CC(=O)NCCCCc2ccccc2)C[C@@]2(C(=O)OC)C1=C[C@H](C1CCCC1)O[C@@H]2C	x	x	6	x	x	-18	x	x
Fc1ccccc1NC(=S)NCc1ccc2c(c1)OCO2	31*	12	2	-8	0	-15	19	7
CC(C)Cc1ccc(C(C)C(N)=NCCc2ccccc2)cc1 (configuration not stated)	52*	x	19	x	x	-9	39*	54*
O=C(c1ccc2c(=O)n(CCc3ccccc3)c(=O)[nH]c2c1)N1CCN(c2ccccc2)CC1	-25	21	x	-21	-22	x	x	x
COc1ccc2cc3cc(C(=O)NCCN4CCN(Cc5ccccc5)CC4)oc3nc2c1	-1	61	2	-33	-38	13	x	x
CC1CCCC(C)N1S(=O)(=O)c1ccc(NC(=O)CNC2CCCC2)cc1 (configuration not stated)	54*	10	15	-7	-6	-5	23	6
Cc1ccc(CN(c2ccc(C(=O)N3CCc4ccccc4C3)cc2)S(C)(=O)=O)cc1	33*	4	37	-5	-7	36	32*	47*
Nc1ncccc1OCc1ccc(Br)cc1	-4	35	3	-6	-20	-2	x	x
Cc1c(Br)cccc1NC(=O)C1(C)CCN1Cc1ccc(OC(C)C)cc1 (configuration not stated)	x	x	3	x	x	-17	x	x
CCCCNC(=O)C[C@@H]1C[C@@]2(C(=O)OC)CCCCC=C2N(Cc2cccc3ccccc23)C1=O	x	x	7	x	x	19	x	x
CCCCN(C)CC(O)Cn1cc(/C=C/C(=O)c2ccc(C)cc2)c2ccccc21 (configuration not stated)	37*	4	17	3	-16	23	37*	36*
c1ccc(OCc2nnc(-c3ccccc3)o2)cc1	22*	13	-2	-9	-3	-6	15	25*
CCc1ccc2nc(N(CCCN(C)C)C(=O)c3ccc(S(=O)(=O)N(C)C4CCCCC4)cc3)sc2c1	36*	20	39*	14	8	51*	56*	54*
CCC(Sc1ncnc2c1nnn2-c1ccc(F)cc1)C(=O)OC (configuration not stated)	14	16	4	-8	12	16	x	x
Cc1ccc(C(=O)C[n+]2cc(-c3ccc(C)cc3)n3c2CCCCC3)cc1	60*	-1	14	1	17	3	32*	50*
CN(C)Cc1c(C(=O)N/N=C/c2ccccc2OCc2c(F)cccc2Cl)nnn1-c1nonc1N	35*	14	4	-40	-14	46	34*	66*
Cc1ccc(-c2nn(-c3ccccc3)cc2CNCc2ccccc2)cc1	23*	13	30	-5	8	31	41*	53*
O=C(Nc1cccc(S(=O)(=O)N2CCCCC2)c1)c1ccc2c(=O)n3c(nc2c1)CCCCC3	28*	20	10	-3	-20	61*	15	77*
COc1ccc(CN2CCc3c([nH]c4ccccc34)C2)cc1Br	42*	10	16	-18	-22	-52	52*	38*
CC(C)C[C@H]1CN=C(Nc2ccccc2)N1CCCCc1ccccc1	39*	5	42*	-15	-13	-4	39*	27*
CC(=O)c1ccc(N2CCN(S(=O)(=O)c3ccc4c5c3CC(=O)N5CC(C)S4)CC2)cc1 (configuration not stated)	25*	13	x	-9	-7	x	11	41*
O=C(CNC1CCCCCC1)Nc1ccc(N2CCCC2)cc1	-11	17	x	14	-14	x	x	x
O=C(NCc1cccnc1)c1ccc(COc2cccc3ccccc23)o1	32*	44	10	-28	-16	10	44*	43*
CSc1ncccc1C(=O)OCC(=O)NC1CCC(C)CC1 (configuration not stated)	x	10	-3	-17	-20	-10	x	x
SMILES	GPR7 antagonist	OX1R antag-1	TAAR1 ag	CHO parental Ca	OX1R antag-2	TAAR1 antag	GPR7 antag cf	MCHR1 antagonist
COc1ccc(C2CC(=O)C(c3ccc(C)cc3)=CN2Cc2ccccc2)cc1 (configuration not stated)	x	x	-1	x	x	22	x	x
CCC(=O)c1ccc(OCC(=O)NCCC2=CCCCC2)c(OC)c1	24*	8	0	-27	-29	2	4	4
O=S(=O)(NCc1cn2ccsc2n1)c1cccs1	27*	13	4	-9	-4	-6	-13	-4
Cn1cc(CN2CCCC(C(=O)Nc3ccc(-c4cccc(F)c4)cc3)C2)cn1 (configuration not stated)	39*	3	17	-17	-3	10	42*	64*
CC(C)(C)c1cc(Cl)ccc1OCCOCCN1CCCC1	24*	-2	17	-6	-1	10	35*	41*
COc1ccc(C2=NS(=O)(=O)N(C)C(C(=O)N3CCC(C)CC3)=C2)cc1	9	14	1	2	-16	-6	x	x
COc1ccc(CNC(=O)c2cc3c(=O)n4cccc(C)c4nc3n(CC3CCCO3)c2=N)cc1 (configuration not stated)	-3	30	0	-18	-18	-10	x	x
COc1ccc(Oc2ccc(/C=C/C(=O)c3ccc(O)cc3)cc2[N+](=O)[O-])cc1	26*	43	1	5	5	30	77*	87*
Cc1cccc(C(=O)CC(=O)c2cc(Cl)ccc2O)c1	-6	11	x	-16	-22	x	x	x
O=C(Nc1ccc(Oc2ccccc2)cc1)c1csc([C@H]2C[C@H](O)[C@@H](CO)O2)n1	x	x	13	x	x	68*	x	x
O=C(NN=Cc1cc(Cl)ccc1[N+](=O)[O-])c1cccc2ccccc12	x	x	-1	x	x	11	x	x
CCOC=C1C(=O)N(C(C)=O)c2cc(OC)c(OC)cc21	x	x	0	x	x	2	x	x
CN(C)C(CNC(=O)CSC(=S)N1CCCC1)c1ccccc1 (configuration not stated)	x	8	1	-12	-29	-3	x	x
CC(=O)c1ccc(-c2ccccc2C2=CC(=O)CC(C)(C)C2=O)cc1	x	x	-1	x	x	-3	x	x
OCc1ccccc1N=c1ssnc1Cl	31*	12	x	-23	4	x	4	18
O=C(Cn1nc(-c2ccc(Cl)cc2)ccc1=O)NCc1ccc2c(c1)OCO2	10	29	-2	-4	-36	-19	x	x
